Measured values taken from ChEMBL document CHEMBL4028907, “Semisynthesis and Biological Evaluation of Xanthone Amphiphilics as Selective, Highly Potent Antifungal Agents to Combat Fungal Resistance” (J Med Chem, 2017).
Converted amounts (≈) assume the structure as drawn.

Columns and labels:
Candida albicans [1] = test: Antifungal activity against Candida albicans ATCC 10231 after 24 hrs by two fold serial dilution method; format: functional; details: ATCC 10231, 24 h
In short: (§1)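 Candida grown on Sabouraud dextrose agar at 35 °C for 24 h, adjusted to ~5×10^3 CFU/mL. Two-fold dilutions from 100 to 0.78 μg/mL in Sabouraud dextrose broth, incubated at 35 °C for 24 h. MIC is the lowest concentration inhibiting growth by eye and by OD600. CLSI-based with minor modifications.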

Candida albicans [2] = test: Antifungal activity against drug resistant Candida albicans DF2672R after 24 hrs by two fold serial dilution method; format: functional; in short: as §1
[3] = Selectivity index, ratio of HC50 for New Zealand white rabbit RBC to MIC for Candida albicans ATCC 10231
[4] = Dissociation constant, pKa of compound; format: physicochemical

| SMILES | MIC (Candida albicans [1]) | MIC (Candida albicans [2]) | Selectivity Index [3] | pKa [4] |
| --- | --- | --- | --- | --- |
| CCCCCCN(CCCCCC)CC(O)COc1cc2oc3cc(OCC(O)CN(CCCCCC)CCCCCC)c(OC)c(CC=C(C)C)c3c(=O)c2c(O)c1CC=C(C)C (stereo not drawn) | 12.5 µg/mL (≈ 14 µM) | 12.5 µg/mL (≈ 14 µM) | > 32 | – |
| Clc1ccc(COC(Cn2ccnc2)c2ccc(Cl)cc2Cl)c(Cl)c1 (stereo not drawn) [MICONAZOLE] | – | 0.39 µg/mL (≈ 0.937 µM) | – | – |
| COc1c(OCC(O)CNCCNCCNCCN)cc2oc3cc(OCC(O)CNCCNCCNCCN)c(CC=C(C)C)c(O)c3c(=O)c2c1CC=C(C)C (stereo not drawn) | 12.5 µg/mL (≈ 15.3 µM) | 25 µg/mL (≈ 30.7 µM) | 14.9 to 29.8 | – |
| COc1c(OCC(O)CNCCN)cc2oc3cc(OCC(O)CNCCN)c(CC=C(C)C)c(O)c3c(=O)c2c1CC=C(C)C (stereo not drawn) | 6.25 µg/mL (≈ 9.72 µM) | 12.5 µg/mL (≈ 19.4 µM) | 2.4 to 4.8 | – |
| CCC(C)n1ncn(-c2ccc(N3CCN(c4ccc(OCC5COC(Cn6cncn6)(c6ccc(Cl)cc6Cl)O5)cc4)CC3)cc2)c1=O (stereo not drawn) [ITRACONAZOLE] | – | 6.25 µg/mL (≈ 8.86 µM) | – | – |
| COc1c(OCC(O)CN2CCNCC2)cc2oc3cc(OCC(O)CN4CCNCC4)c(CC=C(C)C)c(O)c3c(=O)c2c1CC=C(C)C (stereo not drawn) | 12.5 µg/mL (≈ 18 µM) | 12.5 µg/mL (≈ 18 µM) | 2.6 | 9.55 |
| CCCCCCNCC(O)COc1cc2oc3cc(OCC(O)CNCCCCCC)c(OC)c(CC=C(C)C)c3c(=O)c2c(O)c1CC=C(C)C (stereo not drawn) | 12.5 µg/mL (≈ 17.2 µM) | 12.5 µg/mL (≈ 17.2 µM) | 27.5 | – |
| COc1c(OCC(O)CN2CCCC2)cc2oc3cc(OCC(O)CN4CCCC4)c(CC=C(C)C)c(O)c3c(=O)c2c1CC=C(C)C (stereo not drawn) | 6.25 µg/mL (≈ 9.4 µM) | 6.25 µg/mL (≈ 9.4 µM) | 4.2 | 11.3 |
| COc1c(OCC(O)CNCc2ccc(F)cc2)cc2oc3cc(OCC(O)CNCc4ccc(F)cc4)c(CC=C(C)C)c(O)c3c(=O)c2c1CC=C(C)C (stereo not drawn) | 6.25 µg/mL (≈ 8.09 µM) | 6.25 µg/mL (≈ 8.09 µM) | > 64 | – |
| CCCNCC(O)COc1cc2oc3cc(OCC(O)CNCCC)c(OC)c(CC=C(C)C)c3c(=O)c2c(O)c1CC=C(C)C (stereo not drawn) | 6.25 µg/mL (≈ 9.75 µM) | 6.25 µg/mL (≈ 9.75 µM) | 11.6 | – |
| COc1c(OCC(O)CN2CCOCC2)cc2oc3cc(OCC(O)CN4CCOCC4)c(CC=C(C)C)c(O)c3c(=O)c2c1CC=C(C)C (stereo not drawn) | 6.25 µg/mL (≈ 8.97 µM) | 6.25 µg/mL (≈ 8.97 µM) | > 64 | – |
| COc1c(OCC(O)CNC(CO)(CO)CO)cc2oc3cc(OCC(O)CNC(CO)(CO)CO)c(CC=C(C)C)c(O)c3c(=O)c2c1CC=C(C)C (stereo not drawn) | 6.25 µg/mL (≈ 8.17 µM) | 6.25 µg/mL (≈ 8.17 µM) | 3.9 | – |
| COc1c(OCC(O)CNCCNCCN)cc2oc3cc(OCC(O)CNCCNCCN)c(CC=C(C)C)c(O)c3c(=O)c2c1CC=C(C)C (stereo not drawn) | 6.25 µg/mL (≈ 8.57 µM) | 12.5 µg/mL (≈ 17.1 µM) | 13.2 to 26.4 | – |
| CCCCCCCCNCC(O)COc1cc2oc3cc(OCC(O)CNCCCCCCCC)c(OC)c(CC=C(C)C)c3c(=O)c2c(O)c1CC=C(C)C (stereo not drawn) | > 50 µg/mL | > 50 µg/mL | – | – |
| COc1c(OCC2CO2)cc2oc3cc(OCC4CO4)c(CC=C(C)C)c(O)c3c(=O)c2c1CC=C(C)C (stereo not drawn) | > 50 µg/mL | > 50 µg/mL | – | – |
| CN(C/C=C/C#CC(C)(C)C)Cc1cccc2ccccc12 [TERBINAFINE] | – | 3.13 µg/mL (≈ 10.7 µM) | – | – |
| COC(=O)[C@H](CCCNC(=N)N)NC(=O)[C@H](CCCNC(=N)N)NC(=O)COc1cc2oc3cc(OCC(=O)N[C@@H](CCCNC(=N)N)C(=O)N[C@@H](CCCNC(=N)N)C(=O)OC)c(OC)c(CC=C(C)C)c3c(=O)c2c(O)c1CC=C(C)C | 6.25 µg/mL (≈ 5.3 µM) | 12.5 µg/mL (≈ 10.6 µM) | 22.2 to 44.4 | – |
| CCCC[N+](C)(CCCC)CC(O)COc1cc2oc3cc(OCC(O)C[N+](C)(CCCC)CCCC)c(OC)c(CC=C(C)C)c3c(=O)c2c(O)c1CC=C(C)C.[I-].[I-] (stereo not drawn) | 6.25 µg/mL | 6.25 µg/mL | 5.3 | – |
